Measured values published in ChEMBL document CHEMBL2390901, “Synthesis and biological evaluation of N-(4-hydroxy-3-mercaptonaphthalen-1-yl)amides as inhibitors of angiogenesis and tumor growth” (Eur J Med Chem, 2013).
The source made the active and inactive calls. The calls are words filed in the database; no cut-off is given here.

Experiments:
Aorta [1] = test: Antiangiogenic activity in Sprague-Dawley rat aortic rings assessed as inhibition of microvessel outgrowth at 50 uM after 6 days by matrigel assay; type: functional; conditions: for inhibition at 50 µM: 144 h
Procedure, shortened: (§1)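 Aortas from 8–10-week-old male Sprague Dawley rats cleaned of fibroadipose tissue, cut into 1-mm rings, embedded between two Matrigel layers. Compound or vehicle (0.5 % DMSO) added every other day for 6 days; imaged day 7 (×200). Sprouting area quantified as pixels versus vehicle; mean ± SD, three independent experiments.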

PC-3 = test: Antiproliferative activity against human PC3 cells after 48 hrs by MTT assay; type: functional, cell-based; conditions: PC-3, 48 h
Procedure, shortened: (§2)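 Cells kept in RPMI 1640 with 10 % FBS at 37 °C, 5 % CO2. Seeded 5,000/well, allowed 4 h, then exposed to serial dilutions for 48 h. MTT added for the last 4 h; formazan dissolved in DMSO, absorbance at 570 nm.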

[2] = molecular target: RAC-alpha serine/threonine-protein kinase (Homo sapiens) (UniProt P31749); test: Inhibition of AKT1 (unknown origin) at 10 uM after 30 mins by fluorescence assay
RAC-alpha serine/threonine-protein kinase (Homo sapiens), sequence (P31749 whole entry): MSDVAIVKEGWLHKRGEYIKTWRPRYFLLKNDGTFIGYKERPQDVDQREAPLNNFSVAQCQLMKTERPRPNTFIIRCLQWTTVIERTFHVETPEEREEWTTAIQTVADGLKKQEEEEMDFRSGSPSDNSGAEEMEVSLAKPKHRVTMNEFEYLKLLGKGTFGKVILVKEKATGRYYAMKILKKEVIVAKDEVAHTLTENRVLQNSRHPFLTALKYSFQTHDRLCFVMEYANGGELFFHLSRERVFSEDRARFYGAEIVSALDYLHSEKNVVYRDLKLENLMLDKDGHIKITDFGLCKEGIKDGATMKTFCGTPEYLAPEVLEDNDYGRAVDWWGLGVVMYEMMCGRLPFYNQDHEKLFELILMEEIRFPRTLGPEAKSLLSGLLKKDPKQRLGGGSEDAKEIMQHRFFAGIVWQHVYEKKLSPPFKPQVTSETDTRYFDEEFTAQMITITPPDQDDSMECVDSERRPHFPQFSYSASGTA
Procedure, shortened: (§3)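 Single 10 μM test. Enzyme preincubated with compound in Hepes/Tris pH 7.4, EGTA/Tris, MgCl2, DTT, 0.008 % Tween 20. Substrate peptide and ATP added; 30 min at room temperature. Stopped with EDTA; europium-labelled anti-phospho PT66 antibody added, TR-FRET read after 60 min. Percent inhibition versus control enzyme activity; no-enzyme basal control; duplicate.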

[3] = molecular target: ALK tyrosine kinase receptor (Homo sapiens) (UniProt Q9UM73); test: Inhibition of ALK (unknown origin) at 10 uM after 30 mins by fluorescence assay; procedure, shortened: as §3
ALK tyrosine kinase receptor (Homo sapiens), sequence (Q9UM73 19-1620 limits assumed): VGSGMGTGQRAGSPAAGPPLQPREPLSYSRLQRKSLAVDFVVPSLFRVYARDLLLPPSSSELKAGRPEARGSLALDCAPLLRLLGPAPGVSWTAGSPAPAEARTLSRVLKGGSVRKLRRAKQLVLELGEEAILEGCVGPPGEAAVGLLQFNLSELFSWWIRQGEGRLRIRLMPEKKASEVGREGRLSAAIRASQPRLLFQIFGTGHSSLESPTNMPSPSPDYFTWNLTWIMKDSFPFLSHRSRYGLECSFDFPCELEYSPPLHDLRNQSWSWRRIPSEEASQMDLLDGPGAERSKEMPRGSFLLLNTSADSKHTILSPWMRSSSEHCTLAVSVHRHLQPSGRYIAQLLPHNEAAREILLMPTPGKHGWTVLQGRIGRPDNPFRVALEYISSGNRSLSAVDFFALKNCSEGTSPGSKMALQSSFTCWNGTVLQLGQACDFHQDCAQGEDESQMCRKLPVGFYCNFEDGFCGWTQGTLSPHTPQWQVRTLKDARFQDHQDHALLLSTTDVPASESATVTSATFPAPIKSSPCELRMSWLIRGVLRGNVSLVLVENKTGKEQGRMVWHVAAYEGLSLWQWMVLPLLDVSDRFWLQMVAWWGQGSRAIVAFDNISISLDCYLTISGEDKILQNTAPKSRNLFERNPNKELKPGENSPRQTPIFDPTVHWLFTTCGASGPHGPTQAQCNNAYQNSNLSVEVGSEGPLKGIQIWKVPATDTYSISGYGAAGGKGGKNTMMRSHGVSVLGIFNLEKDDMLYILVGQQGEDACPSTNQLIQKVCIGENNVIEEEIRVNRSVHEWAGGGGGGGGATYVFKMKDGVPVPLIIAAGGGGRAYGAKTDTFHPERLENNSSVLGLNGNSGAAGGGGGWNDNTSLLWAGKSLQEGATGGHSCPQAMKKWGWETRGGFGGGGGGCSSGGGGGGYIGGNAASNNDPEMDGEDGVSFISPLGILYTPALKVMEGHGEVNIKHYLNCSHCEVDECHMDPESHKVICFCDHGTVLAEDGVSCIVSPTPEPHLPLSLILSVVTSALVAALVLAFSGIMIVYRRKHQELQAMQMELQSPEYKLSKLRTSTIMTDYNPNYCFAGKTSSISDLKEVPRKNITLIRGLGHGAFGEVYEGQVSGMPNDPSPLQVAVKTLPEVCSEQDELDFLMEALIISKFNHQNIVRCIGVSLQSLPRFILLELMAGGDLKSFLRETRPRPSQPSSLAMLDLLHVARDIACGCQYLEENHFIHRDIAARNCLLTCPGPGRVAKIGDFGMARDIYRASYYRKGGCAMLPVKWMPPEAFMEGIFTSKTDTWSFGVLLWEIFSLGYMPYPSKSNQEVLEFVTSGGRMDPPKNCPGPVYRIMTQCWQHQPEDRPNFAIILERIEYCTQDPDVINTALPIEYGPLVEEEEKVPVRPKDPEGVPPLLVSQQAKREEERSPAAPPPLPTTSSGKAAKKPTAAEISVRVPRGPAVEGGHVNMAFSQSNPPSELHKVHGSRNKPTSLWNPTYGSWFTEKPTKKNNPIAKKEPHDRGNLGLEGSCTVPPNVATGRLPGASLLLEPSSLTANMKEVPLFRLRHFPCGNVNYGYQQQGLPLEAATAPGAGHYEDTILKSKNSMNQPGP

HCT-116 = test: Antiproliferative activity against human HCT116 cells after 48 hrs by MTT assay; type: functional, cell-based; conditions: HCT-116, 48 h; procedure, shortened: as §2
MDA-MB-231 = test: Antiproliferative activity against human MDA-MB-231 cells after 48 hrs by MTT assay; type: functional, cell-based; conditions: MDA-MB-231, 48 h; procedure, shortened: as §2
HUVEC [4] = test: Antiangiogenic activity in HUVEC assessed as inhibition of tube formation at 50 uM after 6 hrs by matrigel assay; type: functional; conditions: Homo sapiens
Procedure, shortened: (§4)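 HUVECs seeded at 40,000 cells/well on Matrigel (gelled 30 min, 37 °C) in M199 with 5 % FBS plus compound or vehicle (0.5 % DMSO); 6 h at 37 °C, 5 % CO2. Tubes photographed by phase-contrast (×200); tube area measured as pixels and compared with vehicle. Mean ± SD of three independent experiments.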

Aorta [5] = test: Antiangiogenic activity in Sprague-Dawley rat aortic rings assessed as inhibition of microvessel outgrowth at 1 uM after 6 days by matrigel assay; type: functional; conditions: 144 h; procedure, shortened: as §1
Aorta [6] = test: Antiangiogenic activity in Sprague-Dawley rat aortic rings assessed as inhibition of microvessel outgrowth at 10 uM after 6 days by matrigel assay; type: functional; conditions: 144 h; procedure, shortened: as §1
HUVEC [7] = test: Antiangiogenic activity in HUVEC assessed as inhibition of tube formation at 10 uM after 6 hrs by matrigel assay; type: functional; conditions: Homo sapiens; procedure, shortened: as §4
Aorta [8] = test: Antiangiogenic activity in Sprague-Dawley rat aortic rings assessed as reduction of microvessel outgrowth after 6 days by matrigel assay; type: functional, tissue-based; procedure, shortened: as §1
HUVEC [9] = test: Antiproliferative activity against human HUVEC cells after 48 hrs by MTT assay; type: functional, cell-based; procedure, shortened: as §2
K562 = test: Antiproliferative activity against human K562 cells after 48 hrs by MTT assay; type: functional, cell-based; conditions: K562, 48 h; procedure, shortened: as §2
A549 = test: Antiproliferative activity against human A549 cells after 48 hrs by MTT assay; type: functional, cell-based; conditions: A549, 48 h; procedure, shortened: as §2
MCF7 = test: Antiproliferative activity against human MCF7 cells after 48 hrs by MTT assay; type: functional, cell-based; conditions: MCF7, 48 h; procedure, shortened: as §2
[10] = molecular target: Platelet-derived growth factor receptor beta (Homo sapiens) (UniProt P09619); test: Inhibition of PDGFR-beta (unknown origin) at 10 uM after 30 mins by fluorescence assay
Platelet-derived growth factor receptor beta (Homo sapiens), sequence (P09619 whole entry): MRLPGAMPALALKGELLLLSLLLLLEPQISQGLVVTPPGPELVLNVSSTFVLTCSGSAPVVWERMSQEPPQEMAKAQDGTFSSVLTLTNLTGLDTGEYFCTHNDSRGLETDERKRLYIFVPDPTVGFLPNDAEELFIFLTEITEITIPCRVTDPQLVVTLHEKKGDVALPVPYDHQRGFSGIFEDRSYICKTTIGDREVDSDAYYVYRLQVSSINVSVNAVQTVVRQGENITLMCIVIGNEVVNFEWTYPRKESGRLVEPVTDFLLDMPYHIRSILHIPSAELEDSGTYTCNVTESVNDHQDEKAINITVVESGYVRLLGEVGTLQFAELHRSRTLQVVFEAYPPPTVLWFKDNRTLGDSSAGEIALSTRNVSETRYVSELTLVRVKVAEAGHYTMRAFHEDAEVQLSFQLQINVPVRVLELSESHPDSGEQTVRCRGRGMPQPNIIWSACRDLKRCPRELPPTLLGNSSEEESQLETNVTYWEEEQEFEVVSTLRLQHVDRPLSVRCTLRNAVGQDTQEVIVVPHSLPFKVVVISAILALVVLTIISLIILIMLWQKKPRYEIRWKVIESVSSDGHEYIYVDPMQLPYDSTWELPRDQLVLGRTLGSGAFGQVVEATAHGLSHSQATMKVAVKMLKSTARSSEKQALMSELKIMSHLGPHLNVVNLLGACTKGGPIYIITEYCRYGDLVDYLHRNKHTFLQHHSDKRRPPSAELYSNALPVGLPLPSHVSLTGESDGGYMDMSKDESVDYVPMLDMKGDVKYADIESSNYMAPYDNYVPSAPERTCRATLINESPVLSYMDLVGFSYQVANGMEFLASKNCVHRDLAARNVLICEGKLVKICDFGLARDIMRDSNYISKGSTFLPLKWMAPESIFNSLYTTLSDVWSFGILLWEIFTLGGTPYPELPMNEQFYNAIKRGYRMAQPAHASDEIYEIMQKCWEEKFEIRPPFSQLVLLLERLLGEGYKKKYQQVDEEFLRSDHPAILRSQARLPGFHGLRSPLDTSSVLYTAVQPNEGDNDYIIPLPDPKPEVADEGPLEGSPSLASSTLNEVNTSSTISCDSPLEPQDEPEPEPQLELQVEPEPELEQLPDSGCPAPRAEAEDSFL

[11] = molecular target: Vascular endothelial growth factor receptor 2 (Homo sapiens) (UniProt P35968); test: Inhibition of VEGFR2 (unknown origin) at 10 uM after 30 mins by fluorescence assay
Vascular endothelial growth factor receptor 2 (Homo sapiens), sequence (P35968 whole entry): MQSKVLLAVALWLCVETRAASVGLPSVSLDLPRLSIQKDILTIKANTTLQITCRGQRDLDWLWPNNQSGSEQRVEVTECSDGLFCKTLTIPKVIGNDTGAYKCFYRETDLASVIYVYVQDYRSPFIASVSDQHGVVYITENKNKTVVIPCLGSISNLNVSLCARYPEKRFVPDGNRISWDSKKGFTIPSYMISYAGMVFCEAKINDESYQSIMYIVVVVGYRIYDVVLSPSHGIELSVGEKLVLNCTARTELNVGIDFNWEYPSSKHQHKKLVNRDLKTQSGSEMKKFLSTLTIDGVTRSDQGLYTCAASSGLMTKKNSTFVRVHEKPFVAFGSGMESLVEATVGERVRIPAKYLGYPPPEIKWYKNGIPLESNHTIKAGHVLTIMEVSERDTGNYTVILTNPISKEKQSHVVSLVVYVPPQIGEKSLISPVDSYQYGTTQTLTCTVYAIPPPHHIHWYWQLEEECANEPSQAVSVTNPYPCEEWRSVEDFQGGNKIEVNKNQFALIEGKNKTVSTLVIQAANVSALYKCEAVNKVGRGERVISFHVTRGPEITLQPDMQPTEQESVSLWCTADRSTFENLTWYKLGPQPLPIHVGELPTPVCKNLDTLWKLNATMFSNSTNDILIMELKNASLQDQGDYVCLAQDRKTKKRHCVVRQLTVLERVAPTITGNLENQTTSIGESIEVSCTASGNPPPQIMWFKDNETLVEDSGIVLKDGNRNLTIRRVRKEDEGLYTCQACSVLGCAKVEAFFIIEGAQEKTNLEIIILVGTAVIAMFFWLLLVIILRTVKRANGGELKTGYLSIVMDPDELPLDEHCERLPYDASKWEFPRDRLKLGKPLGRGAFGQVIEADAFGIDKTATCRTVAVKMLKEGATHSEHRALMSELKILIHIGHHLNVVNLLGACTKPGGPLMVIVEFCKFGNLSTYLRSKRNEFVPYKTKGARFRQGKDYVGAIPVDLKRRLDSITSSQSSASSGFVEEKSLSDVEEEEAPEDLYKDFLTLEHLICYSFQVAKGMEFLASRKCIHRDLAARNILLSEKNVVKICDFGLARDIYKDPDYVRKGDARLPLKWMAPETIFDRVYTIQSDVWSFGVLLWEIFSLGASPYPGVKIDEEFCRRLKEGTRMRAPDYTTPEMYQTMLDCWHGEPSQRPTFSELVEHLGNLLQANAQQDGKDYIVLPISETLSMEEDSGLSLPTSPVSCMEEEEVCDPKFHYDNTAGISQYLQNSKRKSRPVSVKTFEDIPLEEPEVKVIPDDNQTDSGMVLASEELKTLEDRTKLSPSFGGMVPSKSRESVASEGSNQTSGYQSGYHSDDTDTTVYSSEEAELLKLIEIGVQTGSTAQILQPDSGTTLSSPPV

Row | Compound | inhibition (Aorta [1]) | IC50 (PC-3) [µM] | inhibition [2] [%] | inhibition [3] | IC50 (HCT-116) [µM] | IC50 (MDA-MB-231) [µM] | inhibition at 50 µM (HUVEC [4]) [%] | inhibition at 1 µM (Aorta [5]) [%] | inhibition at 50 µM (Aorta [1]) [%] | inhibition at 10 µM (Aorta [6]) [%] | inhibition at 10 µM (HUVEC [7]) [%] | Activity (Aorta [8]) | IC50 (HUVEC [9]) [µM] | IC50 (K562) [µM] | IC50 (A549) [µM] | IC50 (MCF7) [µM] | inhibition (HUVEC [7]) | inhibition [10] [%] | inhibition [11] [%]
1 | O=C(Nc1cc(Sc2ncn[nH]2)c(O)c2ccccc12)c1ccc([N+](=O)[O-])cc1 | Active | 53.5 | 37.3 | 3.37% | > 100 | > 100 | > 80 | – | – | – | – | – | – | – | – | – | – | – | –
2 | Cn1nnnc1Sc1cc(NC(=O)c2ccc(Cl)cc2)c2ccccc2c1O | Active | > 100 | 13.1 | inactive | > 100 | > 100 | – | – | – | – | – | – | – | – | – | – | – | – | –
3 | O=C(Nc1cc(Sc2ncn[nH]2)c(O)c2ccccc12)c1cccc([N+](=O)[O-])c1 | Active | 26.9 | 29.3 | inactive | 70.2 | 48 | – | – | – | – | – | – | – | – | – | – | – | – | –
4 | Cc1nnc(Sc2cc(NC(=O)c3ccc(Cl)cc3)c3ccccc3c2O)s1 | – | 49.5 | 8.48 | 9.25% | > 100 | > 100 | > 80 | 18 | 91 | 23 | 81 | Dose-dependent effect | – | – | – | – | – | – | –
5 | O=C(Nc1cc(Sc2ncn[nH]2)c(O)c2ccccc12)c1ccc(Cl)cc1 | inactive | 5.52 | 50.1 | inactive | 43.3 | 25.7 | 65 | – | – | – | – | – | > 100 | 18.8 | 41.9 | > 100 | Active | – | –
6 | O=C(Nc1cc(Sc2ncnc3nc[nH]c23)c(O)c2ccccc12)c1ccccc1[N+](=O)[O-] | – | > 100 | 50.7 | inactive | 31.7 | 54.2 | > 80 | > 70 | 96 | – | – | Dose-dependent effect | – | 37.2 | > 100 | > 100 | – | – | –
7 | COc1ccc(/C=C/C(=O)Nc2cc(Sc3ncn[nH]3)c(O)c3ccccc23)cc1OC | Active | > 100 | 31.6 | 14.9% | > 100 | 52.5 | – | – | – | – | – | – | – | – | – | – | – | – | –
8 | O=C(Nc1cc(Sc2ncnc3nc[nH]c23)c(O)c2ccccc12)c1ccc(Cl)cc1 | – | 66.4 | 21.7 | inactive | > 100 | 23 | – | > 70 | 92 | – | – | Dose-dependent effect | 7.53 | 16.9 | 38.4 | 14.4 | – | – | –
9 | O=C(Nc1cc(Sc2ncn[nH]2)c(O)c2ccccc12)c1cccc(Cl)c1 | Active | 85.6 | 46 | inactive | > 100 | > 100 | > 80 | – | – | – | – | – | – | – | – | – | – | – | –
10 | O=C(/C=C/c1ccc(Cl)cc1)Nc1cc(Sc2ncn[nH]2)c(O)c2ccccc12 | Active | > 100 | 31.8 | 0.7% | > 100 | > 100 | – | – | – | – | – | – | – | – | – | – | – | – | –
11 | O=C(/C=C/c1ccc([N+](=O)[O-])cc1)Nc1cc(Sc2ncn[nH]2)c(O)c2ccccc12 | Active | > 100 | 40.6 | inactive | > 100 | > 100 | – | – | – | – | – | – | – | – | – | – | – | – | –
12 | COc1cccc(C(=O)Nc2cc(Sc3ncn[nH]3)c(O)c3ccccc23)c1 | Active | 42.1 | 19.4 | inactive | > 100 | > 100 | – | – | – | – | – | – | – | – | – | – | – | – | –
13 | CNC(=O)c1cc(Oc2ccc(NC(=O)Nc3ccc(Cl)c(C(F)(F)F)c3)cc2)ccn1 [SORAFENIB] | – | 24.2 | – | – | 8.08 | 14.6 | – | – | – | – | – | – | 6.42 | 13.8 | 12.5 | 7.33 | – | – | –
14 | O=C(Nc1cc(Sc2ncn[nH]2)c(O)c2ccccc12)c1ccc2ccccc2c1 | Active | > 100 | 41.6 | inactive | > 100 | 45.1 | – | – | – | – | – | – | – | – | – | – | – | – | –
15 | O=C(Nc1cc(Sc2nncs2)c(O)c2ccccc12)c1ccc(Cl)cc1 | Active | > 100 | 7.5 | 4.2% | > 100 | > 100 | > 80 | – | – | – | – | – | – | – | – | – | – | – | –
16 | Cc1cccc(C(=O)Nc2cc(Sc3ncn[nH]3)c(O)c3ccccc23)c1 | Active | 59.5 | 20.2 | inactive | > 100 | > 100 | – | – | – | – | – | – | – | – | – | – | – | – | –
17 | CN[C@@H]1C[C@H]2O[C@@](C)([C@@H]1OC)n1c3ccccc3c3c4c(c5c6ccccc6n2c5c31)C(=O)NC4 | – | – | – | 97.9% | – | – | – | – | – | – | – | – | – | – | – | – | – | – | –
18 | COc1ccc(C(=O)Nc2cc(Sc3ncn[nH]3)c(O)c3ccccc23)cc1 | Active | > 100 | 30.8 | inactive | > 100 | > 100 | – | – | – | – | – | – | – | – | – | – | – | – | –
19 | O=C(Nc1cc(Sc2ncnc3nc[nH]c23)c(O)c2ccccc12)c1ccc([N+](=O)[O-])cc1 | Active | > 100 | – | – | > 100 | > 100 | – | – | – | – | – | – | – | – | – | – | – | – | –
20 | O=C(/C=C/c1ccccc1)Nc1cc(Sc2ncn[nH]2)c(O)c2ccccc12 | Active | > 100 | 26.1 | inactive | > 100 | > 100 | > 80 | – | – | – | – | – | – | – | – | – | – | – | –
21 | O=C(Nc1cc(Sc2ncn[nH]2)c(O)c2ccccc12)c1ccccc1[N+](=O)[O-] | – | 52.5 | 85.8 | 56.8% | 10.2 | 21.4 | > 80 | 91 | 95 | – | 83 | Dose-dependent effect | 5.34 | 10.8 | 40.5 | 2.81 | – | 37.9 | 65.2
